In ChEMBL document CHEMBL4411273, “Polycyclic maleimide-based derivatives as first dual modulators of neuronal calcium channels and GSK-3β for Alzheimer's disease treatment” (Eur J Med Chem, 2019):

Tests used:
[1] = tested on: Voltage-gated calcium channel; experiment: Inhibition of K+-induced voltage gated calcium channel opening in human SH-SY5Y cells assessed as decrease in Ca2+ level at 10 uM after 10 mins by Fluo-4 dye-based fluorescence assay relative to control; type: cell-based
In short: (§1)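 Confluent SH-SY5Y cells (36–72 h after seeding) loaded with Fluo-4, washed with Krebs-HEPES, then incubated 10 min with compound or DMSO. Depolarized by injecting KCl to 70 mM and fluorescence followed for 2 min. Fmax taken after 5% Triton X lysis, Fmin after MnCl2. Ca2+ rise expressed against K+-induced rise without compound; blind testing, at least three independent experiments in triplicate, mean ± SEM. IC50 obtained by sigmoidal regression.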

[2] = molecular target: Voltage-gated calcium channel; experiment: Inhibition of K+-induced voltage gated calcium channel opening in human SH-SY5Y cells assessed as decrease in Ca2+ level after 10 mins by Fluo-4 dye-based fluorescence assay; type: cell-based; in short: as §1
[3] = tested on: Left cardiac atrium; experiment: Negative inotropic activity in guinea pig left atrium assessed as decrease in developed tension at 5 x 10^-5 M relative to control; type: ADME, tissue-based, Cavia porcellus; design: scale not given: the % may be the effect or the level left; settings: 50 µM
In short: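 Isolated guinea-pig left atrium driven at 1 Hz. Cumulative compound concentrations from 0.1 to 100 µM. Percent decrease in developed tension versus control, n = 5–6. EC50 from log concentration–response curves by Probit analysis, n = 6–7; not calculated when maximum effect was <50%.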

[4] = tested on: Right cardiac atrium; experiment: Negative chronotropic activity in guinea pig spontaneously beating right atrium assessed as decrease in atrial rate at 10^-5 M; type: ADME, tissue-based, Cavia porcellus; design: scale not given: the % may be the effect or the level left; settings: 10 µM
In short: (§2)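 Isolated spontaneously beating guinea-pig right atrium. Cumulative compound addition from 0.1 to 100 µM. Percent decrease in atrial rate, and in developed tension (n = 7–8), versus control. EC50 from log concentration–response curves by Probit analysis; not calculated when maximum effect was <50%.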

[5] = tested on: Aorta; experiment: Inhibition of calcium-induced contraction in K+-depolarized guinea pig aortic strips at 5 x 10^-5 M relative to control; type: tissue-based; settings: Cavia porcellus
In short: (§3)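 Isolated guinea-pig aortic strips and ileum longitudinal smooth muscle, depolarized with 80 mM K+. Calcium-induced contraction measured with cumulative compound addition. Percent inhibition relative to control. IC50 from log concentration–response curves by Probit analysis, n = 6–7; not calculated when maximum effect was <50%.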

[6] = tested on: Ileum; experiment: Inhibition of calcium-induced contraction in K+-depolarized guinea pig ileum at 5 x 10^-5 M relative to control; type: tissue-based; settings: Cavia porcellus; in short: as §3
[7] = tested on: Ileum; experiment: Inhibition of calcium-induced contraction in K+-depolarized guinea pig ileum; type: tissue-based; settings: Cavia porcellus
[8] = tested on: Left cardiac atrium (Cavia porcellus); experiment: Negative inotropic activity in guinea pig left atrium driven at 1 Hz assessed as decrease in developed tension at 10^-5 M; design: scale not given: the % may be the effect or the level left; settings: 10 µM
[9] = tested on: Right cardiac atrium; experiment: Negative inotropic activity in guinea pig spontaneously beating spontaneously beating right atrium assessed as decrease in developed tension; type: ADME, tissue-based; settings: Cavia porcellus; in short: as §2
[10] = tested on: Left cardiac atrium; experiment: Negative inotropic activity in guinea pig left atrium assessed as decrease in developed tension at 10^-5 M relative to control; design: scale not given: the % may be the effect or the level left; settings: 10 µM
[11] = tested on: Left cardiac atrium; experiment: Negative inotropic activity in guinea pig left atrium assessed as decrease in developed tension; type: ADME, tissue-based; settings: Cavia porcellus
[12] = tested on: Ileum; experiment: Inhibition of calcium-induced contraction in K+-depolarized guinea pig ileum at 10^-6 M relative to control; type: tissue-based; settings: Cavia porcellus; in short: as §3
[13] = Cytotoxicity against human SH-SY5Y cells assessed as cell viability at 10 uM after 48 hrs by MTT assay relative to control; type: cell-based; settings: read-out: Activity
In short: (§4)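 SH-SY5Y cells seeded at 70 000 cells/well, exposed before confluence to compounds in MEM/F12 with 10% FBS for 24 h, then fresh medium with 1% FBS plus compounds for a further 24 h. MTT 1.2 mM for 2 h in dark; formazan dissolved in DMSO, absorbance at 540 nm. Viability expressed as percent of vehicle (DMSO)-treated cells; three independent experiments, mean ± SEM.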

[14] = Cytotoxicity against human SH-SY5Y cells assessed as cell viability at 30 uM after 48 hrs by MTT assay relative to control; type: cell-based; settings: read-out: Activity; in short: as §4
[15] = tested on: Right cardiac atrium; experiment: Negative inotropic activity in guinea pig spontaneously beating right atrium assessed as decrease in developed tension at 5 x 10^-5 M; type: ADME, tissue-based, Cavia porcellus; design: scale not given: the % may be the effect or the level left; settings: 50 µM; in short: as §2
[16] = tested on: Right cardiac atrium; experiment: Negative chronotropic activity in guinea pig spontaneously beating right atrium assessed as decrease in atrial rate at 5 x 10^-5 M; type: ADME, tissue-based, Cavia porcellus; design: scale not given: the % may be the effect or the level left; settings: 50 µM; in short: as §2
[17] = tested on: Ileum; experiment: Inhibition of calcium-induced contraction in K+-depolarized guinea pig ileum at 10^-5 M relative to control; type: tissue-based; settings: Cavia porcellus; in short: as §3
[18] = molecular target: Glycogen synthase kinase-3 beta (Homo sapiens) (UniProt P49841); experiment: Inhibition of GSK3beta (unknown origin) assessed as residual activity at 50 uM pre-incubated for 30 mins followed by ULight-GS (Ser641/pSer657) peptide substrate addition and measured after 1 hr by TR-FRET assay relative to control
In short: (§5)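 TR-FRET (LANCE Ultra) kinase assay at 22 °C in 50 mM HEPES pH 7.5, 1 mM EGTA, 10 mM MgCl2, 2 mM DTT, 0.01% Tween-20, 3% DMSO. GSK-3β (0.5 nM final) preincubated 30 min with compound; ATP 10 µM and ULight-GS peptide 50 nM (final) added for 1 h. Stopped with 24 mM EDTA plus 2 nM Eu-anti-phospho-GS antibody, 1 h. Read at ex 320 nm, em 615/665 nm. Residual activity relative to DMSO; three separate experiments, mean ± SD.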

[19] = molecular target: Glycogen synthase kinase-3 beta (Homo sapiens) (UniProt P49841); experiment: Inhibition of GSK3beta (unknown origin) assessed as residual activity at 3.12 uM pre-incubated for 30 mins followed by ULight-GS (Ser641/pSer657) peptide substrate addition and measured after 1 hr by TR-FRET assay relative to control; in short: as §5
[20] = tested on: Right cardiac atrium; experiment: Negative chronotropic activity in guinea pig spontaneously beating right atrium assessed as decrease in atrial rate at 10^-6 M; type: ADME, tissue-based, Cavia porcellus; design: scale not given: the % may be the effect or the level left; settings: 1 µM; in short: as §2
[21] = tested on: Right cardiac atrium; experiment: Negative chronotropic activity in guinea pig spontaneously beating right atrium assessed as decrease in atrial rate at 10^-7 M; type: ADME, tissue-based, Cavia porcellus; design: scale not given: the % may be the effect or the level left; settings: 0.1 µM
[22] = tested on: Aorta; experiment: Inhibition of calcium-induced contraction in K+-depolarized guinea pig aortic strips at 10^-6 M relative to control; settings: Cavia porcellus, read-out: INH
[23] = tested on: Ileum; experiment: Inhibition of calcium-induced contraction in K+-depolarized guinea pig ileum at […] relative to control; settings: Cavia porcellus, read-out: INH

Glycogen synthase kinase-3 beta (Homo sapiens), sequence (P49841 whole entry, looked up): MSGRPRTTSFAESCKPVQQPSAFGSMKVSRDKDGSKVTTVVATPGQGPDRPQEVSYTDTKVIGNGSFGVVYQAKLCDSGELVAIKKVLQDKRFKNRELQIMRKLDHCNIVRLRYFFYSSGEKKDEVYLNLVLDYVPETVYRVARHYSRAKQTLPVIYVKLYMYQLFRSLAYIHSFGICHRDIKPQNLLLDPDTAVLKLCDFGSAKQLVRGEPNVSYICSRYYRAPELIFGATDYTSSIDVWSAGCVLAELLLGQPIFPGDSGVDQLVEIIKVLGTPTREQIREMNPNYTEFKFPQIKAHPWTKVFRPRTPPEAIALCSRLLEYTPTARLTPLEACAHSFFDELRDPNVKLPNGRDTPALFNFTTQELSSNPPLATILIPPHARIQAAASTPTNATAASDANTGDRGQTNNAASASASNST

| SMILES | inhibition (INH) [1] [%] | IC50 [2] [nM] | Activity [3] [%] | Activity [4] [%] | EC50 [7] [nM] | Activity [8] [%] | EC50 [9] [nM] | Activity [10] [%] | EC50 [11] [nM] | Activity [15] [%] | inhibition at 50 µM [5] [%] | inhibition at 50 µM [6] [%] | viability at 48 h, 10 µM [13] [%] | viability at 48 h, 30 µM [14] [%] | further results |
| --- | --- | --- | --- | --- | --- | --- | --- | --- | --- | --- | --- | --- | --- | --- | --- |
| CC(=O)c1ccc2c(c1)C1c3ccccc3C2C2C(=O)NC(=O)C12 (stereo unspecified) | 20 |  | 11 | 33 | 770 | 4 |  |  |  |  | 18 | 85 |  |  |  |
| O=C1NC(=O)C2C3c4ccccc4C(c4ccc(Cl)cc43)C12 (stereo unspecified) | 39 | 15000 |  | 47 | 3330 | 87 | 2480 | 80 | 430 |  | 21 |  | 91 | 97 | inhibition at 1 µM [12]: 90% |
| O=C1NC(=O)C2C1C1c3ccccc3C2(/C=N/Cc2ccccc2)c2ccccc21 (stereo unspecified) | 4 |  | 75 |  | 12100 |  | 2870 |  | 850 | 85 |  | 85 |  |  | Activity [16]: 26%; Activity [18]: 51% |
| CC(=O)Nc1cccc2c1C1c3ccccc3C2C2C(=O)NC(=O)C12 (stereo unspecified) | 0 |  |  |  |  |  |  | 65 | 320 | 34 | 6 | 12 |  |  | Activity [16]: 8% |
| Nc1ccc2c(c1)C1c3ccccc3C2C2C(=O)NC(=O)C12 (stereo unspecified) | 6 |  | 74 |  | 1270 |  | 2200 |  | 1490 | 79 |  |  |  |  | Activity [20]: 15%; inhibition at 10 µM [17]: 90% |
| COC(=O)C1=C(C)NC(C)=C(C(=O)OC)C1c1ccccc1[N+](=O)[O-] [NIFEDIPINE] |  |  |  |  | 1.5 |  |  |  |  |  |  |  |  |  | Activity ([10]; Left cardiac atrium): 97%; Activity [21]: 85%; inhibition at 1 µM [22]: 82%; inhibition at 0.005 µM [23]: 70% |

The next lines start with results.

| inhibition (INH) [1] [%] | IC50 [2] [nM] | Activity [3] [%] | Activity [4] [%] | EC50 [7] [nM] | Activity [8] [%] | EC50 [9] [nM] | Activity [10] [%] | EC50 [11] [nM] | Activity [15] [%] | SMILES | inhibition at 50 µM [5] [%] | inhibition at 50 µM [6] [%] | viability at 48 h, 10 µM [13] [%] | viability at 48 h, 30 µM [14] [%] | further results |
| --- | --- | --- | --- | --- | --- | --- | --- | --- | --- | --- | --- | --- | --- | --- | --- |
| 25 | 14000 |  |  |  |  |  |  |  |  | COCCOC(=O)C1=C(C)NC(C)=C(C(=O)OC(C)C)C1c1cccc([N+](=O)[O-])c1 (stereo unspecified) [NIMODIPINE] |  |  |  |  |  |
| 8 |  | 79 |  | 2510 |  | 2180 |  | 3650 | 93 | CC(=O)Nc1ccc2c(c1)C1c3ccccc3C2C2C(=O)NC(=O)C12 (stereo unspecified) | 10 |  |  |  | Activity [16]: 37%; inhibition at 10 µM [17]: 67% |
| 38 | 15000 | 97 |  | 490 |  | 470 |  | 220 | 97 | O=C1NC(=O)C2C1C1(Cl)c3ccccc3C2(Cl)c2ccccc21 (stereo unspecified) | 7 |  | 95 | 92 | inhibition at 1 µM [12]: 68%; Activity [18]: 48% |
| 56 | 9000 |  | 45 | 3670 | 85 | 510 | 76 | 1910 |  | CCCCCCCNC(=O)C12c3ccccc3C(c3ccccc31)C1C(=O)NC(=O)C12 (stereo unspecified) | 6 | 94 | 85 | 87 | Activity [19]: 55%; Activity [18]: 10% |
| 11 |  | 82 | 42 | 14700 |  | 1870 |  | 1910 | 92 | Nc1cccc2c1C1c3ccccc3C2C2C(=O)NC(=O)C12 (stereo unspecified) | 8 | 97 |  |  |  |
| 37 | 11000 |  | 37 | 1180 | 94 | 1080 | 93 | 870 |  | O=C1NC(=O)C2C3c4ccccc4C(c4cccc(Cl)c43)C12 (stereo unspecified) | 9 |  | 92 | 93 | inhibition at 10 µM [17]: 90% |
